Test results reported in ChEMBL document CHEMBL1806381, “Unprecedented C-2 arylation of indole with diazonium salts: Syntheses of 2,3-disubstituted indoles and their antimicrobial activity” (Bioorg Med Chem Lett, 2011).
In brackets after ≈: the same amount, converted by molar mass.

Experiments:
Pseudomonas aeruginosa = test: Antimicrobial activity against Pseudomonas aeruginosa ATCC 27853 assessed as growth inhibition after 18 hrs by MTT assay; format: functional; settings: ATCC 27853, 18 h
Summary of the method: (§1)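 Bacterial suspensions were adjusted to about 5×10^5 CFU/mL and treated with compounds in 2-fold serial dilutions. They were incubated for 18 h as ATCC recommends. Viability was read by MTT because the compounds are coloured.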

Candida albicans = test: Antimicrobial activity against Candida albicans ATCC 26555 assessed as growth inhibition after 18 hrs by MTT assay; format: functional; settings: ATCC 26555, 18 h
Enterococcus faecalis = test: Antimicrobial activity against low-level vancomycin-resistant Enterococcus faecalis ATCC 51299 assessed as growth inhibition after 18 hrs by MTT assay; format: functional; settings: ATCC 51299, 18 h
Summary of the method: (§2)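 Bacterial suspensions adjusted to ~5×10^5 CFU/mL, treated with compounds in 2-fold serial dilutions, incubated per ATCC recommendations for 18 h. Viability read by MTT method, used because the compounds are coloured.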

Staphylococcus aureus [1] = test: Antimicrobial activity against methicillin-resistant Staphylococcus aureus BAA-44 assessed as growth inhibition after 18 hrs by MTT assay; format: functional; settings: BAA-44, 18 h; summary of the method: as §2
Acinetobacter baumannii = test: Antimicrobial activity against Acinetobacter baumannii ATCC 15151 assessed as growth inhibition after 18 hrs by MTT assay; format: functional; settings: ATCC 15151, 18 h; summary of the method: as §1
Staphylococcus aureus [2] = test: Antimicrobial activity against methicillin-susceptible Staphylococcus aureus ATCC 29213 assessed as growth inhibition after 18 hrs by MTT assay; format: functional; settings: ATCC 29213, 18 h; summary of the method: as §1
[3] = Antiproliferative activity against human HeLa cells after 72 hrs by MTT assay; format: cell-based

SMILES | MIC (Pseudomonas aeruginosa) [µM] | MIC (Candida albicans) [µM] | MIC (Enterococcus faecalis) [µM] | MIC (Staphylococcus aureus [1]) [µM] | MIC (Acinetobacter baumannii) [µM] | MIC (Staphylococcus aureus [2]) [µM] | GI50 at 72 h [3] [µM]
Clc1ccc(-c2cc3ccccc3[nH]2)cc1 | > 100 | > 100 | > 100 | > 100 | > 100 | > 100 | > 100
O=S(=O)(c1ccc(Cl)cc1)c1c(-c2ccc(Cl)cc2)[nH]c2ccccc12 | > 100 | > 100 | > 100 | > 100 | > 100 | > 100 | 14
Clc1ccc(/N=N/c2c[nH]c3ccccc23)cc1 | > 100 | 12.5 (≈ 3.2 µg/mL) | 25 (≈ 6.39 µg/mL) | 12.5 (≈ 3.2 µg/mL) | > 100 | 12.5 (≈ 3.2 µg/mL) | 23
Brc1ccc(/N=N/c2c[nH]c3ccccc23)cc1 | > 100 | 25 (≈ 7.5 µg/mL) | 12.5 (≈ 3.75 µg/mL) | 6.3 (≈ 1.89 µg/mL) | > 100 | 6.3 (≈ 1.89 µg/mL) | 49
Brc1ccc(/N=N/c2c(-c3ccc(Br)cc3)[nH]c3ccccc23)cc1 | > 100 | > 100 | 6.3 (≈ 2.87 µg/mL) | 12.5 (≈ 5.69 µg/mL) | > 100 | 6.3 (≈ 2.87 µg/mL) | 9
COc1ccc(/N=N/c2c(-c3ccc(OC)cc3)[nH]c3ccccc23)cc1 | > 100 | > 100 | > 100 | 50 (≈ 17.9 µg/mL) | > 100 | 3.1 (≈ 1.11 µg/mL) | 23
Clc1ccc(/N=N/c2c(-c3ccc(Br)cc3)[nH]c3ccccc23)cc1 | > 100 | > 100 | 6.3 (≈ 2.59 µg/mL) | 6.3 (≈ 2.59 µg/mL) | > 100 | 6.3 (≈ 2.59 µg/mL) | 13
Clc1ccc(/C=C/c2c[nH]c3ccccc23)cc1 | > 100 | > 100 | > 100 | > 100 | > 100 | 25 (≈ 6.34 µg/mL) | 64
Clc1ccc(/C=C/c2[nH]c3ccccc3c2/C=C/c2ccc(Cl)cc2)cc1 | > 100 | > 100 | > 100 | > 100 | > 100 | > 100 | 69
Clc1ccc(-c2cc3[nH]c4ccccc4c3cc2-c2ccc(Cl)cc2)cc1 | > 100 | > 100 | > 100 | > 100 | > 100 | > 100 | 16
Clc1ccc(Sc2c(-c3ccc(Cl)cc3)[nH]c3ccccc23)cc1 | > 100 | > 100 | 3.1 (≈ 1.15 µg/mL) | 3.1 (≈ 1.15 µg/mL) | > 100 | 1.6 (≈ 0.592 µg/mL) | 6
Clc1ccc(Sc2c(-c3ccc(Br)cc3)[nH]c3ccccc23)cc1 | > 100 | > 100 | 3.1 (≈ 1.29 µg/mL) | 3.1 (≈ 1.29 µg/mL) | > 100 | 1.6 (≈ 0.664 µg/mL) | 12
Clc1ccc(Sc2c(-c3ccc(Cl)cc3)[nH]c3ccc(Cl)cc23)cc1 | > 100 | > 100 | 6.3 (≈ 2.55 µg/mL) | 1.3 (≈ 0.526 µg/mL) | > 100 | 1.6 (≈ 0.648 µg/mL) | 8
Clc1ccc(Oc2c(-c3ccc(Cl)cc3)[nH]c3ccccc23)cc1 | > 100 | > 100 | 12.5 (≈ 4.43 µg/mL) | 3.1 (≈ 1.1 µg/mL) | > 100 | 1.6 (≈ 0.567 µg/mL) | 9
Clc1ccc(Oc2c(-c3ccc(Cl)cc3)[nH]c3ccc(Cl)cc23)cc1 | > 100 | > 100 | 12.5 (≈ 4.86 µg/mL) | 0.6 (≈ 0.233 µg/mL) | > 100 | 1.6 (≈ 0.622 µg/mL) | 8
Clc1ccc(Oc2c(-c3ccc(Cl)cc3)[nH]c3ccc(Br)cc23)cc1 | > 100 | > 100 | 12.5 (≈ 5.41 µg/mL) | 3.1 (≈ 1.34 µg/mL) | > 100 | 3.1 (≈ 1.34 µg/mL) | 3
Fc1ccc2[nH]c(-c3ccc(Cl)cc3)c(Oc3ccc(Cl)cc3)c2c1 | > 100 | > 100 | 6.3 (≈ 2.35 µg/mL) | 1.6 (≈ 0.596 µg/mL) | > 100 | 1.6 (≈ 0.596 µg/mL) | 13
COc1ccc2[nH]c(-c3ccc(Cl)cc3)c(Oc3ccc(Cl)cc3)c2c1 | > 100 | > 100 | 25 (≈ 9.61 µg/mL) | 6.3 (≈ 2.42 µg/mL) | > 100 | 12.5 (≈ 4.8 µg/mL) | 24
Fc1cccc2c(Oc3ccc(Cl)cc3)c(-c3ccc(Cl)cc3)[nH]c12 | > 100 | > 100 | 3.1 (≈ 1.15 µg/mL) | 1.3 (≈ 0.484 µg/mL) | > 100 | 1.6 (≈ 0.596 µg/mL) | 13
O=C(c1ccc(Cl)cc1)c1c(-c2ccc(Cl)cc2)[nH]c2ccccc12 | > 100 | > 100 | > 100 | > 100 | > 100 | > 100 | 19
CC1(C)S[C@@H]2[C@H](NC(=O)Cc3ccccc3)C(=O)N2[C@H]1C(=O)O [PENICILLIN G] | – | – | 11.9 (≈ 3.98 µg/mL) | > 100 | – | 23.9 (≈ 7.99 µg/mL) | –
CN[C@H](CC(C)C)C(=O)N[C@H]1C(=O)N[C@@H](CC(N)=O)C(=O)N[C@H]2C(=O)N[C@H]3C(=O)N[C@H](C(=O)N[C@H](C(=O)O)c4cc(O)cc(O)c4-c4cc3ccc4O)[C@H](O)c3ccc(c(Cl)c3)Oc3cc2cc(c3O[C@@H]2O[C@H](CO)[C@@H](O)[C@H](O)[C@H]2O[C@H]2C[C@](C)(N)[C@H](O)[C@H](C)O2)Oc2ccc(cc2Cl)[C@H]1O [VANCOMYCIN] | – | – | 86.3 (≈ 125 µg/mL) | 2.8 (≈ 4.06 µg/mL) | – | 2.8 (≈ 4.06 µg/mL) | –
